According to ChEMBL document CHEMBL1124013, “Anticonvulsant activities of phenyl-substituted bicyclic 2,4-oxazolidinediones and monocyclic models. Comparison with binding to the neuronal voltage-dependent sodium channel” (J Med Chem, 1988):
Calls of active or inactive are those of the source. The calls are words filed in the database; no cut-off is given here.

Key:
[1] = Rotarod toxicity test for the compound in Phase-II screening was determined; assay type: organism-based; settings: mouse, in vivo
Mus musculus [2] = assay: Anticonvulsant activity in mice, induced by maximal electroshock for Phase-I screening; Active at 300 mg/kg; assay type: functional, organism-based; set-up: dose 300 mg/kg
Outline: (§1)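 Phase I qualitative screen run by the NINCDS Anticonvulsant Drug Development Program. Mice (1-4 per group) received 30, 100 or 300 mg/kg ip as suspensions in 30% polyethylene glycol 400 unless otherwise noted. Testing was 30 min after dosing in the MES, subcutaneous Metrazol or rotorod toxicity model.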

Mus musculus [3] = assay: Anticonvulsant activity in mice, induced by subcutaneous administration of Metrazol for Phase-I screening; Active at 30 mg/kg; assay type: functional, organism-based; set-up: dose 30 mg/kg; outline: as §1
[4] = biological target: Sodium channel alpha subunits; brain (Types I, II, III) (Rattus norvegicus, UniProt P04775+P04774+P08104); assay: In vitro inhibition of [3H]-BTX-B binding to sodium channels in rat brain synapto-neurosomes; assay type: tissue-based
Outline: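 Rat cerebral cortex synaptoneurosomes were prepared by glass-glass homogenization in choline chloride/HEPES/glucose/MgSO4/KCl buffer, then spun at 1000g for 15 min at 4 °C. Incubation was 40 min at 25 °C with 10 nM [3H]BTX-B, 50 µg/mL scorpion venom, about 980 µg protein and varying compound concentrations (final MeOH <1%). Bound label was collected by filtration and scintillation counting. Nonspecific binding was taken with 250 µM veratridine. IC50 is the concentration giving 50% inhibition of specific binding.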

Mus musculus [5] = assay: Rotarod toxicity test in Phase-I screening was determined; Active at 30 mg/kg; assay type: organism-based; set-up: dose 30 mg/kg; settings: in vivo; outline: as §1
Mus musculus [6] = assay: Anticonvulsant activity in mice, (induced by subcutaneous administration of Metrazol.) after 0.5 hr of administration, for Phase-II screening; assay type: functional; settings: sc
Outline: (§2)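 Phase II quantitative evaluation in mice by the NINCDS program. Dosing was ip as suspensions in 0.5% methylcellulose or 30% polyethylene glycol 400. ED50 (MES or subcutaneous Metrazol) or TD50 (rotorod) in mg/kg was derived with 95% confidence intervals, measured at the stated time after administration.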

Mus musculus [7] = assay: Anticonvulsant activity in mice(induced by maximal electroshock )after 0.5 hr of administration, for Phase-II screening; assay type: functional; outline: as §2
Mus musculus [8] = assay: Rotarod toxicity test in Phase-I screening was determined; Inactive up to 300 mg/kg; assay type: organism-based; set-up: dose 300 mg/kg; settings: in vivo; outline: as §1
Mus musculus [9] = assay: Anticonvulsant activity in mice, induced by maximal electroshock for Phase-I screening; Inactive up to 300 mg/kg; assay type: functional, organism-based; set-up: dose 300 mg/kg
Outline: (§3)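 NINCDS Anticonvulsant Drug Development Program qualitative phase I screen in mice (1-4 per dose) at 30, 100 and 300 mg/kg, given ip as suspensions in 30% PEG 400 (some in 0.5% methylcellulose). Challenge 30 min post-dose with maximal electroshock or subcutaneous Metrazol.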

Mus musculus [10] = assay: Anticonvulsant activity in mice, induced by subcutaneous administration of Metrazol for Phase-I screening; Inactive up to 300 mg/kg; assay type: functional, organism-based; set-up: dose 300 mg/kg; outline: as §3
Mus musculus [11] = assay: Anticonvulsant activity in mice(induced by maximal electroshock )after 0.25 hr of administration, for Phase-II screening; assay type: functional; outline: as §2
Mus musculus [12] = assay: Anticonvulsant activity in mice, induced by maximal electroshock for Phase-I screening; Active at 100 mg/kg; assay type: functional, organism-based; set-up: dose 100 mg/kg; outline: as §1
Mus musculus [13] = assay: Rotarod toxicity test in Phase-I screening was determined; Active at 300 mg/kg; assay type: organism-based; set-up: dose 300 mg/kg; settings: in vivo; outline: as §1
Mus musculus [14] = assay: Anticonvulsant activity in mice, induced by subcutaneous administration of Metrazol for Phase-I screening; Active at 300 mg/kg; assay type: functional, organism-based; set-up: dose 300 mg/kg; outline: as §1
Mus musculus [15] = assay: Anticonvulsant activity in mice, (induced by subcutaneous administration of Metrazol.) after 0.25 hr of administration, for Phase-II screening; assay type: functional; settings: sc; outline: as §2
Mus musculus [16] = assay: Anticonvulsant activity in mice, induced by subcutaneous administration of Metrazol for Phase-I screening; Active at 100 mg/kg; assay type: functional, organism-based; set-up: dose 100 mg/kg; outline: as §1
Mus musculus [17] = assay: Anticonvulsant activity in mice, (induced by subcutaneous administration of Metrazol.) after 2 hr of administration, for Phase-II screening; Inactive; assay type: functional, organism-based; outline: as §2
Mus musculus [18] = assay: Anticonvulsant activity in mice(induced by maximal electroshock )after 2 hr of administration, for Phase-II screening; assay type: functional; outline: as §2
Mus musculus [19] = assay: Anticonvulsant activity in mice (induced by maximal electroshock )after 0.5 hr of administration, for Phase-II screening; assay type: functional; outline: as §2
Mus musculus [20] = assay: Anticonvulsant activity in mice, (induced by subcutaneous administration of Metrazol.) after 0.25 hr of administration, for Phase-II screening; Inactive; assay type: functional, organism-based; outline: as §2
Mus musculus [21] = assay: Anticonvulsant activity in mice(induced by maximal electroshock )after 1 hr (tested for rotarod test only) of administration, for Phase-II screening; assay type: functional
Mus musculus [22] = assay: Anticonvulsant activity in mice, (induced by subcutaneous administration of Metrazol.) after 1 hr (tested for rotarod test only) of administration, for Phase-II screening; assay type: functional; settings: sc
Mus musculus [23] = assay: Anticonvulsant activity in mice, induced by maximal electroshock for Phase-I screening; active at 100 mg/kg; assay type: functional, organism-based; set-up: dose 100 mg/kg; outline: as §1
Mus musculus [24] = assay: Anticonvulsant activity in mice, induced by subcutaneous administration of Metrazol for Phase-I screening; active at 100 mg/kg; assay type: functional, organism-based; set-up: dose 100 mg/kg; outline: as §1
Mus musculus [25] = assay: Rotarod toxicity test in Phase-I screening was determined; active at 100 mg/kg; assay type: organism-based; set-up: dose 100 mg/kg; settings: in vivo; outline: as §1
Mus musculus [26] = assay: Anticonvulsant activity in mice(induced by maximal electroshock) after 0.25 hr of administration, for Phase-II screening; assay type: functional; outline: as §2
Mus musculus [27] = assay: Anticonvulsant activity in mice, (induced by subcutaneous administration of Metrazol) after 0.25 hr of administration, for Phase-II screening; assay type: functional; settings: sc; outline: as §2

IC50 [4] [µM] | SMILES | TD50 [1] [mg/kg] | ED50 (Mus musculus [6]) [mg/kg] | MES (Mus musculus [12]) | scMet (Mus musculus [14]) | other results
500 | CCC1(c2ccccc2)OC(=O)N(C)C1=O (stereo not given) | 504 | 45 | – | – | MES (Mus musculus [2]): Active; scMet (Mus musculus [3]): Active; Rotorod (Mus musculus [5]): Active; ED50 (Mus musculus [7]): 124 mg/kg
> 800 | O=C1NCCCCC1(O)c1ccccc1 (stereo not given) | 210 | – | Active | Active | ED50 (Mus musculus [11]): 63 mg/kg; Rotorod (Mus musculus [13]): Active; ED50 (Mus musculus [15]): 74 mg/kg
380 | O=C1O[C@@]2(c3ccccc3)CCCCN1C2=O | – | – | – | Active | Rotorod (Mus musculus [8]): Not Active; MES (Mus musculus [9]): inactive
> 800 | COC1(c2ccccc2)CCCNC1=O (stereo not given) | 239 | 50 | Active | Active | Rotorod (Mus musculus [13]): Active; ED50 (Mus musculus [7]): 120 mg/kg
640 | CCOC(=O)N1CCCCC(O)(c2ccccc2)C1=O (stereo not given) | 216 | – | Active | – | ED50 (Mus musculus [11]): 84 mg/kg; scMet (Mus musculus [16]): Active; Rotorod (Mus musculus [13]): Active
> 800 | CCC1(c2ccccc2)OC(=O)NC1=O (stereo not given) | 164 | 39 | – | – | MES (Mus musculus [2]): Active; ED50 (Mus musculus [19]): 86 mg/kg; scMet (Mus musculus [3]): Active; Rotorod (Mus musculus [5]): Active
590 | CCOC(=O)N1CCCC(OC)(c2ccccc2)C1=O (stereo not given) | > 300 | 124 | – | Active | Rotorod (Mus musculus [8]): Not Active; MES (Mus musculus [2]): Active; ED50 (Mus musculus [7]): 225 mg/kg
> 800 | O=C1NCCCCCC1(O)c1ccccc1 (stereo not given) | 199 | – | Active | Active | ED50 (Mus musculus [11]): 80 mg/kg; Rotorod (Mus musculus [13]): Active; ED50 (Mus musculus [15]): 108 mg/kg
> 1000 | CN1C(=O)OC(C)(C)C1=O [TRIMETHADIONE] | 819 | – | – | – | ED50 (Mus musculus [21]): 627 mg/kg; ED50 (Mus musculus [22]): 300 mg/kg
160 | O=C1O[C@]2(c3ccccc3)CCCCCN1C2=O | 147 | – | – | – | MES (Mus musculus [23]): Active; scMet (Mus musculus [24]): Active; Rotorod (Mus musculus [25]): Active; ED50 (Mus musculus [26]): 66 mg/kg; ED50 (Mus musculus [27]): 45 mg/kg
> 800 | CN1CCCC(O)(c2ccccc2)C1=O (stereo not given) | ~350 | 128 | Active | Active | Rotorod (Mus musculus [8]): Not Active; ED50 (Mus musculus [7]): 84 mg/kg

SMILES | IC50 [4] [µM] | TD50 [1] [mg/kg] | ED50 (Mus musculus [6]) [mg/kg] | MES (Mus musculus [12]) | scMet (Mus musculus [14]) | other results
O=C1NCCCC1(O)c1ccccc1 (stereo not given) | > 800 | – | – | – | – | Rotorod (Mus musculus [8]): Not Active; MES (Mus musculus [9]): inactive; scMet (Mus musculus [10]): inactive
O=C1NC(=O)C(c2ccccc2)(c2ccccc2)N1 [PHENYTOIN] | 40 | – | – | – | – | ED50 (Mus musculus [17]): inactive; ED50 (Mus musculus [18]): 10 mg/kg
NC(=O)N1c2ccccc2C=Cc2ccccc21 [CARBAMAZEPINE] | 131 | – | – | – | – | ED50 (Mus musculus [11]): 9 mg/kg; ED50 (Mus musculus [20]): inactive
